Test results as given in ChEMBL document CHEMBL1145060, “Synthesis and evaluation of pharmacological properties of novel annelated 2,3-benzodiazepine derivatives” (2003).

How the values were obtained:
[1] = Anticonvulsant activity against Audiogenic seizures in DBA/2 mice was observed in tonic phase after intraperitoneal injection; assay type: functional; details: Mus musculus, ip
How it was run: (§1)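 Compound given intraperitoneally to DBA/2 mice 30 min before audiogenic seizure testing; clonic and tonic phases scored. ED50 (μmol/kg) with 95% confidence limits calculated by Litchfield and Wilcoxon.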

[2] = Anticonvulsant activity against Audiogenic seizures in DBA/2 mice was observed in clonic phase after intraperitoneal injection; assay type: functional; details: Mus musculus, ip; how it was run: as §1
[3] = Anticonvulsant activity against PTZ induced seizures was observed in mice after intraperitoneal injection; assay type: functional; details: Mus musculus, ip
How it was run: (§2)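 Swiss mice dosed ip 45 min before seizure induction by maximal electroshock (MES) or pentylenetetrazole (PTZ). ED50 (μmol/kg) with 95% confidence limits by Litchfield and Wilcoxon method.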

[4] = Anticonvulsant activity against in MES was observed in mice after intraperitoneal injection; assay type: functional; details: Mus musculus, ip; how it was run: as §2
[5] = Anticonvulsant activity against AMPA-induced seizures in DBA/2 mice was observed in tonic phase after intraperitoneal injection; assay type: functional; details: Mus musculus, ip
How it was run: (§3)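 DBA/2 mice given compound intraperitoneally, then challenged with AMPA to induce seizures; clonic and tonic phases scored separately. ED50 (μmol/kg) with 95% confidence limits by Litchfield and Wilcoxon method.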

[6] = Anticonvulsant activity against Audiogenic seizures in DBA/2 mice was observed in tonic phase after pretreatment with Aniracetam; assay type: functional; details: Mus musculus
How it was run: (§4)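 Audiogenic seizure test in DBA/2 mice, clonic and tonic phases; aniracetam 50 nmol given icv 60 min before testing, together with ip compound. ED50 with 95% confidence limits by Litchfield and Wilcoxon method.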

[7] = Anticonvulsant activity against Audiogenic seizures in DBA/2 mice was observed in clonic phase after pretreatment with Aniracetam; assay type: functional; details: Mus musculus; how it was run: as §4
[8] = Anticonvulsant activity against AMPA-induced seizures in DBA/2 mice was observed in clonic phase after intraperitoneal injection; assay type: functional, Mus musculus; how it was run: as §3
[9] = Mus musculus, ip, read-out: ED50

| Structure (SMILES) | ED50 [1] | ED50 [2] | ED50 [3] | ED50 [4] | ED50 [5] | ED50 [6] | ED50 [7] | ED50 [8] | ED50 [8, 9] |
| --- | --- | --- | --- | --- | --- | --- | --- | --- | --- |
| COc1cc2c(cc1OC)C(c1ccc(Cl)cc1)=Nn1c(n[nH]c(=O)c1=O)C2 | 33 µmol/kg | 37.4 µmol/kg |  |  |  |  |  |  |  |
| COc1cc2c(cc1OC)C(c1ccc(Br)cc1)=Nn1c(n[nH]c(=O)c1=O)C2 | 54.6 µmol/kg | 76.6 µmol/kg |  |  |  |  |  |  |  |
| COc1cc2c(cc1OC)C(c1ccccc1)=Nn1c(n[nH]c(=O)c1=O)C2 | 17.9 µmol/kg | 33.6 µmol/kg | 57.6 µmol/kg | 36.6 µmol/kg |  |  |  |  |  |
| COc1cc2c(cc1OC)C(c1ccc(N)cc1)=Nn1c(n[nH]c(=O)c1=O)C2 | 52.8 µmol/kg | 59.3 µmol/kg |  |  |  |  |  |  |  |
| COc1cc2c(cc1OC)C(c1ccc(N)cc1)=NNC(=O)C2 |  | 15 µmol/kg |  |  | 25 µmol/kg | 56.2 µmol/kg |  |  |  |
| COc1cc2c(cc1OC)C(c1cccc([N+](=O)[O-])c1)=Nn1c(n[nH]c(=O)c1=O)C2 | 88.9 µmol/kg | > 120 µmol/kg |  |  |  |  |  |  |  |
| COc1cc2c(cc1OC)C(c1cccc(N)c1)=Nn1c(n[nH]c(=O)c1=O)C2 | 57.7 µmol/kg | 74.5 µmol/kg |  |  |  |  |  |  |  |
| COc1cc2c(cc1OC)C(c1ccc([N+](=O)[O-])cc1)=Nn1c(n[nH]c(=O)c1=O)C2 | 25.7 µmol/kg | 60 µmol/kg |  |  |  |  |  |  |  |
| COc1cc2c(cc1OC)C(c1ccc(F)cc1)=Nn1c(n[nH]c(=O)c1=O)C2 | 28 µmol/kg | 39.2 µmol/kg | 63.2 µmol/kg | 37.8 µmol/kg |  |  |  |  |  |
| COc1cc2c(cc1OC)C(c1ccc(Cl)cc1)=Nn1c(O)nnc1C2 | 14.1 µmol/kg | 28.8 µmol/kg | 33.1 µmol/kg |  |  | 71.8 µmol/kg | 87.8 µmol/kg | 46.8 µM/kg | 46.8 µmol/kg |
| COc1cc2c(cc1OC)C(c1ccc(Br)cc1)=Nn1c(O)nnc1C2 | 1.34 µmol/kg | 3.65 µmol/kg | 13.8 µmol/kg | 5.93 µmol/kg |  | 7.87 µmol/kg | 18.6 µmol/kg | 17.7 µM/kg | 17.7 µmol/kg |
| CC1=NN=C(c2ccc(N)cc2)c2cc3c(cc2C1)OCO3 [GYKI-52466] |  |  |  |  |  | 100 µmol/kg |  |  | 57.5 µmol/kg |
| CC(=O)N1N=C(c2ccc(N)cc2)c2cc3c(cc2C[C@H]1C)OCO3 [TALAMPANEL] | 9.7 µmol/kg |  | 56.3 µmol/kg | 28.8 µmol/kg |  |  |  |  | 44.2 µmol/kg |
